Assay results from ChEMBL document CHEMBL5303300, “EUbOPEN Chemogenomics Library - Multiplex” (2023).
Where “and” joins values, the source holds several entries; their conditions need not be identical. Equal entries are not always repeated.

System: HEK-293T
Assay: Multiplex assay against HEK293T
Assay type: toxicity, cell-based
Details: human, number of replicates 2
In short: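 Imaging took place on a CQ1 microscope at 37°C and 5% CO2 once compound had been added to live cells stained at seeding with Hoechst33342, BioTracker Green Microtubule Cytoskeleton Dye, MitoTracker Red and Annexin V Alexa Fluor 680. CellPathfinder machine-learning gating classed cells as Hoechst high-intensity objects or normal cells, classed normal cells as having healthy, pyknosed or fragmented nuclei, and classed pyknosed cells as mitotic or apoptotic. Tubulin, mitochondrial-mass and membrane-permeability phenotypes are per cents of the healthy-nucleus cells.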

[1] = 12 h, 1 µM, compound concentration 1 uM
[2] = 12 h, 10 µM, compound concentration 10 uM
[3] = 24 h, 1 µM, compound concentration 1 uM
[4] = 24 h, 10 µM, compound concentration 10 uM
[5] = 48 h, 1 µM, compound concentration 1 uM
[6] = 48 h, 10 µM, compound concentration 10 uM

SMILES: CN(C)CCCNc1ccnc(Nc2cccc(Cl)c2)n1
- Population Apoptotic (%) [1]: 33% and 44%
- Population Fragmented Nuclei (%) [1]: 2% and 3%
- Population Healthy Nuclei (%) [1]: 86% and 87%
- Population Hoechst High Intensity Objects (%) [1]: 6% and 7%
- Population Membrane Permeable-Phenotype (%) [1]: 5% and 4%
- Population Mitochondria Different-Phenotype (%) [1]: 17% and 13%
- Population Mitotic Cells (%) [1]: 66% and 55%
- Population Normal (%) [1]: 93% and 92%
- Population Pyknosed Nuclei (%) [1]: 10% and 8%
- Population Tubulin-Different-Phenotype (%) [1]: 51% and 48%
- Total Cell Count [1]: 626 and 658
- Population Apoptotic (%) [2]: 52% and 65%
- Population Fragmented Nuclei (%) [2]: 4% and 3%
- Population Healthy Nuclei (%) [2]: 87% and 88%
- Population Hoechst High Intensity Objects (%) [2]: 10% and 11%
- Population Membrane Permeable-Phenotype (%) [2]: 3% and 2%
- Population Mitochondria Different-Phenotype (%) [2]: 37% and 32%
- Population Mitotic Cells (%) [2]: 47% and 34%
- Population Normal (%) [2]: 89% and 88%
- Population Pyknosed Nuclei (%) [2]: 8%
- Population Tubulin-Different-Phenotype (%) [2]: 79% and 75%
- Total Cell Count [2]: 466 and 581
- Population Apoptotic (%) [3]: 26% and 29%
- Population Fragmented Nuclei (%) [3]: 3% and 4%
- Population Healthy Nuclei (%) [3]: 89%
- Population Hoechst High Intensity Objects (%) [3]: 6%
- Population Membrane Permeable-Phenotype (%) [3]: 5% and 3%
- Population Mitochondria Different-Phenotype (%) [3]: 5% and 4%
- Population Mitotic Cells (%) [3]: 73% and 70%
- Population Normal (%) [3]: 93%
- Population Pyknosed Nuclei (%) [3]: 7% and 6%
- Population Tubulin-Different-Phenotype (%) [3]: 31% and 30%
- Total Cell Count [3]: 950 and 963
- Population Apoptotic (%) [4]: 43% and 66%
- Population Fragmented Nuclei (%) [4]: 3% and 4%
- Population Healthy Nuclei (%) [4]: 92% and 90%
- Population Hoechst High Intensity Objects (%) [4]: 7% and 14%
- Population Membrane Permeable-Phenotype (%) [4]: 6% and 3%
- Population Mitochondria Different-Phenotype (%) [4]: 32% and 35%
- Population Mitotic Cells (%) [4]: 56% and 33%
- Population Normal (%) [4]: 92% and 85%
- Population Pyknosed Nuclei (%) [4]: 4% and 5%
- Population Tubulin-Different-Phenotype (%) [4]: 79% and 83%
- Total Cell Count [4]: 546 and 605
- Population Apoptotic (%) [5]: 14% and 10%
- Population Fragmented Nuclei (%) [5]: 11% and 8%
- Population Healthy Nuclei (%) [5]: 86% and 87%
- Population Hoechst High Intensity Objects (%) [5]: 9% and 8%
- Population Membrane Permeable-Phenotype (%) [5]: 5% and 3%
- Population Mitochondria Different-Phenotype (%) [5]: 0%
- Population Mitotic Cells (%) [5]: 85% and 89%
- Population Normal (%) [5]: 90% and 91%
- Population Pyknosed Nuclei (%) [5]: 2% and 3%
- Population Tubulin-Different-Phenotype (%) [5]: 15% and 17%
- Total Cell Count [5]: 2534 and 2133
- Population Fragmented Nuclei (%) [6]: 6% and 5%
- Population Healthy Nuclei (%) [6]: 89% and 88%
- Population Hoechst High Intensity Objects (%) [6]: 6% and 9%
- Population Membrane Permeable-Phenotype (%) [6]: 6% and 5%
- Population Mitochondria Different-Phenotype (%) [6]: 8% and 10%
- Population Mitotic Cells (%) [6]: 86% and 42%
- Population Normal (%) [6]: 93% and 90%
- Population Pyknosed Nuclei (%) [6]: 3% and 5%
- Population Tubulin-Different-Phenotype (%) [6]: 52%
- Total Cell Count [6]: 814 and 883

SMILES: CC1=C(C)C(=O)C(C(CCCCCC(=O)O)c2ccccc2)=C(C)C1=O (stereo unspecified) [SERATRODAST]
- Population Apoptotic (%) [1]: 63% and 56%
- Population Fragmented Nuclei (%) [1]: 4% and 5%
- Population Healthy Nuclei (%) [1]: 78% and 82%
- Population Hoechst High Intensity Objects (%) [1]: 12% and 8%
- Population Membrane Permeable-Phenotype (%) [1]: 2% and 0%
- Population Mitochondria Different-Phenotype (%) [1]: 18% and 13%
- Population Mitotic Cells (%) [1]: 36% and 43%
- Population Normal (%) [1]: 87% and 91%
- Population Pyknosed Nuclei (%) [1]: 17% and 12%
- Population Tubulin-Different-Phenotype (%) [1]: 49% and 39%
- Total Cell Count [1]: 511 and 624
- Population Apoptotic (%) [2]: 47% and 51%
- Population Fragmented Nuclei (%) [2]: 4% and 5%
- Population Healthy Nuclei (%) [2]: 87% and 85%
- Population Hoechst High Intensity Objects (%) [2]: 7%
- Population Membrane Permeable-Phenotype (%) [2]: 4% and 2%
- Population Mitochondria Different-Phenotype (%) [2]: 8% and 11%
- Population Mitotic Cells (%) [2]: 52% and 48%
- Population Normal (%) [2]: 92%
- Population Pyknosed Nuclei (%) [2]: 7% and 9%
- Population Tubulin-Different-Phenotype (%) [2]: 39% and 43%
- Total Cell Count [2]: 857 and 708
- Population Apoptotic (%) [3]: 52% and 55%
- Population Fragmented Nuclei (%) [3]: 6% and 7%
- Population Healthy Nuclei (%) [3]: 79% and 81%
- Population Hoechst High Intensity Objects (%) [3]: 9%
- Population Membrane Permeable-Phenotype (%) [3]: 1%
- Population Mitochondria Different-Phenotype (%) [3]: 3%
- Population Mitotic Cells (%) [3]: 47% and 44%
- Population Normal (%) [3]: 90%
- Population Pyknosed Nuclei (%) [3]: 13% and 10%
- Population Tubulin-Different-Phenotype (%) [3]: 19% and 16%
- Total Cell Count [3]: 827 and 1038
- Population Apoptotic (%) [4]: 28% and 42%
- Population Fragmented Nuclei (%) [4]: 8% and 7%
- Population Healthy Nuclei (%) [4]: 86%
- Population Hoechst High Intensity Objects (%) [4]: 9% and 6%
- Population Membrane Permeable-Phenotype (%) [4]: 6% and 3%
- Population Mitochondria Different-Phenotype (%) [4]: 3% and 4%
- Population Mitotic Cells (%) [4]: 71% and 57%
- Population Normal (%) [4]: 90% and 93%
- Population Pyknosed Nuclei (%) [4]: 4% and 6%
- Population Tubulin-Different-Phenotype (%) [4]: 29% and 35%
- Total Cell Count [4]: 1313 and 975
- Population Apoptotic (%) [5]: 22% and 13%
- Population Fragmented Nuclei (%) [5]: 15% and 14%
- Population Healthy Nuclei (%) [5]: 81% and 83%
- Population Hoechst High Intensity Objects (%) [5]: 8%
- Population Membrane Permeable-Phenotype (%) [5]: 4% and 5%
- Population Mitochondria Different-Phenotype (%) [5]: 1% and 0%
- Population Mitotic Cells (%) [5]: 77% and 86%
- Population Normal (%) [5]: 91%
- Population Pyknosed Nuclei (%) [5]: 3% and 2%
- Population Tubulin-Different-Phenotype (%) [5]: 5%
- Total Cell Count [5]: 2229 and 2490
- Population Apoptotic (%) [6]: 6% and 13%
- Population Fragmented Nuclei (%) [6]: 25% and 16%
- Population Healthy Nuclei (%) [6]: 73% and 80%
- Population Hoechst High Intensity Objects (%) [6]: 9% and 8%
- Population Membrane Permeable-Phenotype (%) [6]: 11% and 5%
- Population Mitochondria Different-Phenotype (%) [6]: 0%
- Population Mitotic Cells (%) [6]: 93% and 86%
- Population Normal (%) [6]: 91%
- Population Pyknosed Nuclei (%) [6]: 1% and 2%
- Population Tubulin-Different-Phenotype (%) [6]: 15% and 21%
- Total Cell Count [6]: 3510 and 2285
